Calls of active or inactive are those of the source. The calls are words filed in the database; no cut-off is given here.
Columns and labels:
[1] = test system: Plasmodium falciparum; assay: Antiplasmodial activity against chloroquine-resistant Plasmodium falciparum W2 infected in human erythrocytes; assay type: functional, organism-based
In short: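 P. falciparum W2 grown in fresh human O+ erythrocytes at 2% hematocrit in complete medium, 37 °C. Compounds tested over a 100–3.12 µM dilution series. IC50 estimated from the dose-response curve relative to drug-free control wells (100% parasite viability). Artemisinin run in parallel as control. Triplicates, at least three independent cultures (n = 3).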

[2] = test system: Plasmodium falciparum; assay: Antiplasmodial activity against synchronous culture of chloroquine-resistant Plasmodium falciparum W2 ring stage parasite infected in human erythrocytes assessed as reduction in parasitaemia at 100 uM after 24 to 72 hrs by Wright's eosin methylene blue staining based microscopic analysis; assay type: functional, organism-based
In short: (§1)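 Stage-specificity test on W2 parasites in human erythrocytes, started at 2% parasitaemia. Parasites cultured at 2% hematocrit in complete medium at 37 °C.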

[3] = Cytotoxicity against human HepG2 cells after 72 hrs by MTT assay; assay type: cell-based
In short: (§2)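 VERO (ATCC CCL-81) and HepG2 (ATCC HB-8065) cells were exposed for 24, 48 or 72 h to an […] dilution series from 400 to 1.56 μM. CC50 was taken from the concentration–response curve. Triplicates, with at least three independent cultures (n = 3).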

[4] = Resistance index, ratio of IC50 for chloroquine-resistant Plasmodium falciparum W2 infected in human erythrocytes to IC50 for chloroquine-sensitive Plasmodium falciparum 3D7; assay type: functional
[5] = test system: Plasmodium falciparum; assay: Antiplasmodial activity against synchronous culture of chloroquine-resistant Plasmodium falciparum W2 ring stage parasite infected in human erythrocytes assessed as parasite cell death at 100 uM up to 72 hrs by Wright's eosin methylene blue staining based microscopic analysis; assay type: functional, organism-based; in short: as §1
[6] = biological target: T1, Subtilisin Carlsberg (Bacillus licheniformis, UniProt P00780); assay: Inhibition of Bacillus licheniformis subtilisin A by green-fluorescent BODIPY FL dye based fluorescence assay
T1 sequence (P00780 whole entry): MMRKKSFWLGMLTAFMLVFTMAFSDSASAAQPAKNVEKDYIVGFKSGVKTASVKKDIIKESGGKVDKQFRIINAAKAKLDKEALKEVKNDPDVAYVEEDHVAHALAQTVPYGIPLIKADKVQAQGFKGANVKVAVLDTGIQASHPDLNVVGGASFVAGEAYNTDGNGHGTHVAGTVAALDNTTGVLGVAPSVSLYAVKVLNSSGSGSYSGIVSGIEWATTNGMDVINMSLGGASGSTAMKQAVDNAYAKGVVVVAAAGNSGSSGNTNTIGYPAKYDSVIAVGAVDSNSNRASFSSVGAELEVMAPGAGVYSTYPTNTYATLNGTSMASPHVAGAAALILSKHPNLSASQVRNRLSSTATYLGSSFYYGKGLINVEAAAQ
In short: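 Purified B. licheniformis subtilisin A tested with a commercial fluorescent peptidase/protease kit, following the kit protocol. Test compound ranged from 5 to 0.01 mM. Fluorescence plotted against log inhibitor concentration.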

[7] = test system: Plasmodium falciparum; assay: Antiplasmodial activity against synchronous culture of chloroquine-resistant Plasmodium falciparum W2 ring stage parasite infected in human erythrocytes assessed as accumulation of ring forms at 100 uM after 24 to 72 hrs by Wright's eosin methylene blue staining based microscopic analysis; assay type: functional, organism-based; in short: as §1
[8] = test system: Plasmodium falciparum; assay: Antiplasmodial activity against chloroquine-sensitive Plasmodium falciparum 3D7; assay type: functional, organism-based
[9] = test system: Plasmodium falciparum; assay: Antiplasmodial activity against Plasmodium falciparum assessed as potentiation of artemisinin-induced antimalarial activity by measuring dose reduction index relative to artemisinin alone; assay type: functional
[10] = Selectivity index, ratio of CC50 for human HepG2 cells to IC50 for chloroquine-resistant Plasmodium falciparum W2; assay type: toxicity; details: read-out: Ratio CC50/IC50
In short: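 SI = HepG2 CC50 / W2 IC50. CC50 came from HepG2 growth inhibition over a 400–1.56 µM dilution series, read at 24, 48 and 72 h. IC50 came from the W2 erythrocyte assay (100–3.12 µM range). Triplicates, at least three independent cultures.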

[11] = test system: Plasmodium falciparum; assay: Antiplasmodial activity against synchronous culture of chloroquine-resistant Plasmodium falciparum W2 ring stage parasite infected in human erythrocytes assessed as delayed appearance of trophozoites at 100 uM after 24 to 72 hrs by Wright's eosin methylene blue staining based microscopic analysis; assay type: functional, organism-based; in short: as §1
[12] = Cytotoxicity against African green monkey Vero cells after 72 hrs by MTT assay; assay type: cell-based; details: chlorocebus sabaeus; in short: as §2
[13] = test system: Plasmodium falciparum; assay: Antiplasmodial activity against Plasmodium falciparum assessed as combination index in presence of artemisinin; assay type: functional
In short: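 Chloroquine-resistant P. falciparum W2 was grown in fresh human O+ erythrocytes at 2% hematocrit in complete medium at 37 °C. Artemisinin was co-tested with the triterpene using the one-point Chou–Talalay method, at a minimum of one combination ratio. CI is the sum of the two FICs: ≤1 synergy, 1–2 additivity, >2 antagonism. Triplicates, n = 3 independent cultures.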

C=C(C)[C@@H]1CC[C@]2(C(=O)O)CC[C@]3(C)[C@H](CC[C@@H]4[C@@]5(C)CC[C@H](OC(=O)CCC)C(C)(C)[C@@H]5CC[C@]43C)[C@@H]12
IC50 [1]: 3.4 µM
Activity [2]: Active
CC50 at 72 h [3]: > 400 µM
Ratio IC50 [4]: 0.68
Activity [5]: Active
IC50 [6]: 93 µM
Activity [7]: Active
IC50 [8]: 5 µM
Activity_index [9]: 4
selectivity ratio [10]: > 117
Activity [11]: Active
CC50 at 72 h [12]: > 400 µM
CI [13]: 1.34

From ChEMBL document CHEMBL4184121, “Semisynthesis, cytotoxicity, antimalarial evaluation and structure-activity relationship of two series of triterpene derivatives” (Bioorg Med Chem Lett, 2018)
